The record followed here is ChEMBL document CHEMBL1124440, “Resolved N,N-dialkylated 2-amino-8-hydroxytetralins: stereoselective interactions with 5-HT1A receptors in the brain” (J Med Chem, 1989).

As usually defined, the ED50 is the dose at which the effect has come halfway, by size or by number of responders. Low readings indicate greater potency, high ones weaker potency. The IC50 is the concentration that gives 50% inhibition.

The test system of experiment [1] is Rattus norvegicus. The experiment in a line: No of rats exhibiting 5-HT motor syndrome tested in reserpinized rats at a subcutaneous dose of 3.2 umol/kg; 0 rats out of 5 showed activity. In kind it is functional.
The target of experiment [2] is T1, Tryptophan 5-hydroxylase 1 (Rattus norvegicus) (UniProt P09810).
T1 sequence (whole entry): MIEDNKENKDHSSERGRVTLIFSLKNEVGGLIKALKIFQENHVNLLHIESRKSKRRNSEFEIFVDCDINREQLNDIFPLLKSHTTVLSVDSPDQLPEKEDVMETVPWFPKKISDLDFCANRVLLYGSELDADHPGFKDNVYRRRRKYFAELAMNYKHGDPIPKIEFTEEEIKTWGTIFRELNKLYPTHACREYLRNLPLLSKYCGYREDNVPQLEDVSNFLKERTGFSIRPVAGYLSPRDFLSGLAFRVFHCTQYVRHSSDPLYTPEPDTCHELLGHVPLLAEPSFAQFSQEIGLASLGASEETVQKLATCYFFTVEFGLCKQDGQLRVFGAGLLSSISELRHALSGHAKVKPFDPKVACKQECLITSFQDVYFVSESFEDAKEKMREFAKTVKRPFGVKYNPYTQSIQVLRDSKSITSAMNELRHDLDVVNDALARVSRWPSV
The experiment in a line: Compound was tested for its effect on NSD 1015 induced accumulation of 5-HTP(ng/g) in rats in corpus striatum at a dosage of 1.0 umol/kg. In kind it is functional. In short, it runs like this: (§1)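 Rats given test drug s.c. in the neck as hydrochloride (5 mL/kg), not reserpine-pretreated; 30 min later NSD 1015 (60 mg/kg, i.e. 287 μmol/kg sc), killed 30 min after that. Brain regions dissected. 5-HTP measured by ion-pair reversed-phase HPLC with electrochemical detection. Mean ± SEM, n = 15 controls, 3–5 per dose; ANOVA with Dunnett's t test vs controls.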

The test system of experiment [3] is Rattus norvegicus. The experiment can be described thus: No of rats exhibiting 5-HT motor syndrome tested in reserpinized rats at a subcutaneous dose of 10 umol/kg; 4 rats out of 5 showed activity. In kind it is functional.
Experiment [4] deals with T1, Tryptophan 5-hydroxylase 1 (Rattus norvegicus). The experiment in a line: Compound was tested for its effect on NSD 1015 induced accumulation of 5-HTP(ng/g) in rats in limbic system at a dosage of 32 umol/kg. In kind it is functional, tissue-based. A digest of the protocol:
as §1

Experiment [5] deals with Rattus norvegicus. The experiment in a line: No of rats exhibiting 5-HT motor syndrome tested in reserpinized rats at a subcutaneous dose of 1.0 umol/kg; o rats out of 3 showed activity. In kind it is functional.
Experiment [6] deals with T1, Tryptophan 5-hydroxylase 1 (Rattus norvegicus). The experiment in a line: Compound was tested for its effect on NSD 1015 induced accumulation of 5-HTP(ng/g) in rats in limbic system at a dosage of 10 umol/kg. In kind it is functional, tissue-based. In short, it runs like this:
as §1

For experiment [7] the target is unchanged. The experiment in a line: Compound was tested for its effect on NSD 1015 induced accumulation of 5-HTP(ng/g) in rats in limbic system at a dosage of 1.0 umol/kg. In kind it is functional, tissue-based. In short, it runs like this:
as §1

Experiment [8] has the same target. The experiment can be described thus: Compound was tested for its effect on NSD 1015 induced accumulation of 5-HTP(ng/g) in rats in corpus striatum at a dosage of 3.2 umol/kg. In kind it is functional. In short, it runs like this:
as §1

Experiment [9] shares this target. The experiment in a line: Approximate dose levels for a half maximal reduction of 5-HTP levels. In kind it is functional. A digest of the protocol:
as §1

The target in experiment [10] is T2, 5-hydroxytryptamine receptor 1A (Rattus norvegicus, UniProt P19327).
T2 sequence (P19327 whole entry): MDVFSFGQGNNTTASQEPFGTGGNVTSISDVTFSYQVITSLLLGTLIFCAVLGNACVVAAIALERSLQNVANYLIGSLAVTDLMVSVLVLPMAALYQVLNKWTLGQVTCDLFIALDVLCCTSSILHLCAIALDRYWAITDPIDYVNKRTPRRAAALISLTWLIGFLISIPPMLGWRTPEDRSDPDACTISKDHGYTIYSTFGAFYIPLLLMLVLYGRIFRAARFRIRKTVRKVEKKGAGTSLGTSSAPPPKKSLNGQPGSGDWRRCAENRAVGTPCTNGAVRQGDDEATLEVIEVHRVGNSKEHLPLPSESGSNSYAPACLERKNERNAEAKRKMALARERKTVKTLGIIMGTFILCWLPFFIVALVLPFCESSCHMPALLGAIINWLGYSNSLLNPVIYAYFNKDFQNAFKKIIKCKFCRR
The experiment can be described thus: Concentration of compound required to inhibit cortical 5-hydroxytryptamine 1A receptor binding sites in rat brain was evaluated. In kind it is tissue-based.

Experiment [11] concerns the target T1, Tryptophan 5-hydroxylase 1 (Rattus norvegicus). The experiment can be described thus: Compound was tested for its effect on NSD 1015 induced accumulation of 5-HTP(ng/g) in rats in corpus striatum at a dosage of 10 umol/kg. In kind it is functional. A digest of the protocol:
as §1

Experiment [12] shares this target. The experiment in a line: Compound was tested for its effect on NSD 1015 induced accumulation of 5-HTP(ng/g) in rats in limbic system at a dosage of 3.2 umol/kg. In kind it is functional, tissue-based. A digest of the protocol: as §1
The target is the same in experiment [13]. The experiment in a line: Compound was tested for its effect on NSD 1015 induced accumulation of 5-HTP(ng/g) in rats in corpus striatum at a dosage of 32 umol/kg. In kind it is functional, tissue-based. A digest of the protocol:
as §1

The subject of experiment [14] is Rattus norvegicus. The experiment can be described thus: No of rats exhibiting 5-HT motor syndrome tested in reserpinized rats at a subcutaneous dose of 10 umol/kg; 0 rats out of 4 showed activity. In kind it is functional.
Experiment [15] has as its system Rattus norvegicus. The experiment in a line: No of rats exhibiting 5-HT motor syndrome tested in reserpinized rats at a subcutaneous dose of 32 umol/kg; 4 rats out of 4 showed activity. In kind it is functional.
Experiment [16] has as its target T1, Tryptophan 5-hydroxylase 1 (Rattus norvegicus). The experiment in a line: Compound was tested for its effect on NSD 1015 induced accumulation of 5-HTP in rats in corpus striatum at a dosage of 0.32 umol/kg. In kind it is functional, tissue-based. In short, it runs like this:
as §1

The target is the same in experiment [17]. The experiment can be described thus: Compound was tested for its effect on NSD 1015 induced accumulation of 5-HTP in rats corpus striatum at a dosage of 0.10 umol/kg. In kind it is functional, tissue-based. In short, it runs like this: as §1
For experiment [18], the system named is Rattus norvegicus. The experiment in a line: No of rats exhibiting 5-HT motor syndrome rats tested in reserpinized rats at a subcutaneous dose of 32 umol/kg; 3 rats out of 3. In kind it is functional.
In experiment [19] the target is T1, Tryptophan 5-hydroxylase 1 (Rattus norvegicus). The experiment can be described thus: Compound was tested for its effect on NSD 1015 induced accumulation of 5-HTP(ng/g) in rats in limbic system at a dosage of 0.32 umol/kg. In kind it is functional, tissue-based. A digest of the protocol: as §1
Experiment [20] has as its system Rattus norvegicus. The experiment can be described thus: No of rats exhibiting 5-HT motor syndrome tested in reserpinized rats at a subcutaneous dose of 3.2 umol/kg; 0 rats out of 4 showed activity. In kind it is functional.
The subject of experiment [21] is Rattus norvegicus. The experiment can be described thus: Number of rats exhibiting 5-HT motor syndrome in reserpinized rats at a subcutaneous dose of 1.0 umol/kg; 0 rats out of 3 showed activity. In kind it is functional.
The target in experiment [22] is T1, Tryptophan 5-hydroxylase 1 (Rattus norvegicus). The experiment can be described thus: Compound was tested for its effects on NSD 1015 induced accumulation of 5-HTP(ng/g) in rats in limbic system at a dosage of 0.10 umol/kg. In kind it is functional, tissue-based. A digest of the protocol: as §1
For experiment [23], the system named is Rattus norvegicus. The experiment in a line: No of rats exhibiting 5-HT motor syndrome rats tested in reserpinized rats at a subcutaneous dose of 10 umol/kg; 4 rats out of 4. In kind it is functional.
In experiment [24] the test system is Rattus norvegicus. The experiment can be described thus: No of rats exhibiting 5-HT motor syndrome tested in reserpinized rats at a subcutaneous dose of 1.0 umol/kg; 3 rats out of 3 showed activity. In kind it is functional.
Experiment [25] has as its target T1, Tryptophan 5-hydroxylase 1 (Rattus norvegicus). The experiment can be described thus: Compound was tested for its effect on NSD 1015 induced accumulation of 5-HTP(ng/g) in rats in limbic system at a dosage of 0.10 umol/kg. In kind it is functional, tissue-based. In short, it runs like this: as §1
For experiment [26] the target is unchanged. The experiment can be described thus: Compound was tested for its effect on NSD 1015 induced accumulation of 5-HTP(ng/g) in rats in limbic system at a dosage of 0.032 umol/kg. In kind it is functional. A digest of the protocol: as §1
For experiment [27] the target is unchanged. The experiment can be described thus: Compound was tested for its effect on NSD 1015 induced accumulation of 5-HTP(ng/g) in rats in corpus striatum at a dosage of 0.032 umol/kg. In kind it is functional. A digest of the protocol: as §1
The test system of experiment [28] is Rattus norvegicus. The experiment in a line: No of rats exhibiting 5-HT motor syndrome tested in reserpinized rats at a subcutaneous dose of a. 0.1 umol/kg; 0 rats out of 4 showed activity. In kind it is functional.
The test system of experiment [29] is Rattus norvegicus. The experiment in a line: No of rats exhibiting 5-HT motor syndrome tested in reserpinized rats at a subcutaneous dose of 0.32 umol/kg; 4 rats out of 4 showd activity. In kind it is functional.

For `CCN(CC)[C@H]1CCc2cccc(O)c2C1`, the Activity was 0 in experiment [1]; 85 ng/g in experiment [2]; 4 in experiment [3]; 74 ng/g in [4]; 0 in experiment [5]; 86 ng/g in [6]. In addition, the Activity is 135 ng/g in experiment [7]; 74 ng/g in experiment [8]; 55 ng/g in experiment [11]; 107 ng/g in [12]; 46 ng/g in experiment [13]. It took a dose of 3 µmol/kg to reach the 50% effect level in experiment [9] (ED50). This compound also gave an IC50 in [10] of 114 nM.
Turning to `CCCCN(CCCC)[C@@H]1CCc2cccc(O)c2C1`, the Activity in [14] amounted to 0; in experiment [4] it was 106 ng/g; in experiment [15], 4; in experiment [6], 145 ng/g; in [11], 80 ng/g; in [13], 63 ng/g. Also, the median effective dose (ED50) in [9] was 20 µmol/kg. Further, the IC50 in experiment [10] worked out at 109 nM.
Consider `CN(C)[C@@H]1CCc2cccc(O)c2C1`, for which the Activity in experiment [16] was determined as 79 ng/g; in experiment [17] it was 88 ng/g; in experiment [2] it was 76 ng/g; in [6], 89 ng/g; in experiment [7], 110 ng/g; in [18] it was 3. Besides, the Activity in experiment [19] is 130 ng/g; in experiment [8], 67 ng/g; in [20] it was 0; in experiment [21], 0; in [11], 44 ng/g; in [22], 172 ng/g. The Activity came out at 4 in [23] and 90 ng/g in experiment [12]. In experiment [9], this compound yielded an ED50 of 1 µmol/kg. This compound yielded an IC50 in [10] of 75 nM.
In the case of `CCN(CC)[C@@H]1CCc2cccc(O)c2C1`, the Activity in [16] is 50 ng/g; in experiment [17] it was 68 ng/g; in experiment [2], 47 ng/g; in experiment [24], 3; in [25], 110 ng/g; in experiment [26], 131 ng/g. Moreover, the Activity in [27] came to 87 ng/g; in [7] it was 72 ng/g; in [19] it was 70 ng/g; in experiment [28] it was 0; in experiment [29] it was 4. Also, the ED50 in experiment [9] worked out at 0.05 µmol/kg. Also, the IC50 in [10] stood at 9.65 nM.
